Rows were chosen to be rich in hits. Some 4.9% of all compounds tested hit in one or more screens of this group.
STAT1 inh = inhibitors of IFN-gamma induced STAT1 signaling; AID 920; inhibition, % at 5.5 µM; 200,000 tested, 0.35% active; NIH 3T3 STAT1-luciferase reporter, luminescence;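 active = inhibition above a set limit, the mean inhibition across all tested compounds plus 3 SD, cut at about 34% in these data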;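 also: 0% = IFN-gamma with DMSO and 100% = IFN-gamma with 300 µM nifuroxazide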
STAT3 activator = increases IL-6 driven STAT3 reporter signal; U3A cells, IL-6 STAT3-luciferase reporter, luminescence; 100% = signal with IL-6 EC80 alone; activation (% of control), % at 5.6 µM; 190,000 tested, 0.91% active;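 active = activation above the screen-wide mean of compound activation plus 3 SD, cut at about 130% in these data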;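 also: 0% = background luminescence of wells with medium and substrate only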
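Test system: Human STAT1-deficient U3A cells with stable STAT3-luciferase reporter | Also added: Interleukin-6, 33 ng/mL | Timing: Compound pre-incubation 1 h before IL-6, then 6 h stimulation at 37 °C | Technique: Luciferase reporter luminescence | Read-out: Percent of IL-6-only median luminescence | Benchmarks: IL-6-only wells as 100% reference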
APP 5'UTR act = activates APP 5'UTR luciferase reporter; SH-SY5Y APP 5'UTR luciferase reporter, luminescence; zero percent = DMSO vehicle wells; activation, % at 2 µM; 190,000 tested, 1% active;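 active = activation above a set limit, based on mean plus 3 SD of controls, cut at about 140% in these data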
STAT3 blocker = inhibitors of IL-6 induced STAT3 signaling; U3A cells, IL-6 STAT3-luciferase reporter, luminescence; host cell line lacks STAT1; inhibition, % at 5.5 µM; 190,000 tested, 0.89% active;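 active = inhibition above the mean inhibition across all screened compounds plus 3 SD, cut at about 44% in these data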;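 also: 0% = DMSO only wells and 100% = 100 µM nifuroxazide control wells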
NF-kB neuron act = raises NF-kB expression in human neuronal cells. 190,000 tested, 1.6% active. NF-kB reporter expression; active compounds read high. fold change at 12.5 µM; in the data active = fold change above about 3.3
STAT1 activator = activators of IFN-gamma induced STAT1 signaling | 200,000 tested, 2.6% active | activation (% of control), % at 5.5 µM | NIH 3T3 STAT1-luciferase reporter, luminescence; 100% = IFN-gamma alone, no compound | AID 932;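 active = activation above the screen-wide mean activation plus 3 SD, cut at about 130% in these data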;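 also: raw ratio to IFN-gamma control signal so 100% means no change and 0% no light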
Active calls of the source: *; . = no result given.

SMILES	STAT1 inh	STAT3 activator	APP 5'UTR act	STAT3 blocker	NF-kB neuron act	STAT1 activator
O=C(Nc1nccs1)c1ccc2nccnc2c1	-21.6	93.5	13.1	14.9	0.62	119.8
CN1CCN(S(=O)(=O)c2ccc(NC(=O)COc3ccccc3Cl)cc2)CC1	-8.3	90.0	-3.9	13.9	0.97	105.9
CCc1ccc(C(=O)COC(=O)C(CCSC)NC(=O)c2ccccc2)cc1 (stereo not given)	3.3	103.2	4.7	-5.0	1.37	97.1
COc1cc(C(=O)Oc2ccccc2/C=N/NC(=O)c2ccc(Cl)cc2)cc(OC)c1OC	-35.1	106.2	-39.9	-10.3	1.68	131.2*
COc1ccc(OCC(=O)N/N=C2\CCc3ccccc32)cc1	-7.6	100.9	3.9	0.1	1.26	102.5
CCC(=O)Nc1cccc(NC(=O)c2cc3ccccc3o2)c1	-52.5	96.6	88.7	8.0	2.88	147.6*
C#CCOCCOCCOCCNc1nc(N2CCN(C(=O)[C@H](CCC(=O)O)n3cc(C(N)CC(C)C)nn3)CC2)nc(N2CCN(C(=O)[C@H](CCC(=O)O)n3cc(C(N)CC(C)C)nn3)CC2)n1 (stereo not given in full)	2.6	.	8.8	.	1.19	99.0
O=c1c2nnn(-c3ccccc3)c2ncn1C/C=C/c1ccccc1	-5.0	.	9.0	.	0.89	103.3
CCCOc1ccc(N2C(=O)CC(N(CCc3ccccc3)C(=O)c3ccccc3)C2=O)cc1 (stereo not given)	5.8	98.4	-12.7	4.0	1.05	94.5
CCCCOc1cccc(C(=O)NNC(=S)NC2CCCCC2)c1	-3.1	100.0	.	5.8	1.11	102.8
COc1ccc(N(CCCN2C(=O)c3cccc4cccc(c34)C2=O)C(=O)c2ccncc2)cc1	-33.7	112.6	3.5	-13.8	0.9	129.7*
Cc1nn(-c2ccc(Cl)cc2)c(=O)c2ccccc12	-32.7	133.6*	61.9	-30.9	2.73	127.6
N#Cc1c(SCc2nc3ccccc3[nH]2)nc2c(c1C(F)(F)F)CCC2	-18.1	174.4*	5.2	-89.2	.	116.7
Cc1ccc(C2=NNC3(CCOC(C)(C)C3)S2)cc1 (stereo not given)	-17.8	88.8	177.9*	16.3	2.9	114.3
Cc1noc(C)c1COC(=O)Cc1ccc(Br)cc1	0.9	92.2	21.5	13.5	1.19	99.0
CC(=O)NC1C(=O)Nc2c(C)cc(C)cc21 (stereo not given)	-42.8	95.1	8.3	7.7	1.11	138.2*
CCN(CC)c1ccc(/C=C2/C(=O)c3ccc(C(=O)O)cc3C2=O)cc1	-33.2	106.4	6.8	-10.5	2.48	129.5*
CCOc1ccc(-c2cc(C(=O)OC)[nH]n2)cc1	-43.8	99.9	58.5	0.7	2.68	141.8*
Cc1cc(C)nc(NC(N)=NCCc2c[nH]c3ccccc23)n1	36.8*	63.4	-1.7	45.9*	0.76	65.8
Cc1ccc(SCC(=O)Nc2ccc(N3CCN(C)CC3)c(F)c2)cc1	-36.1	98.9	31.7	5.8	2.42	133.2*
COc1ccc(NC(=O)C2CCCO2)cc1 (stereo not given)	5.9	99.0	5.2	5.4	1.18	94.5
COCCCNC(=S)Nc1ccc2c(c1)OCCO2	-17.2	101.3	8.2	1.5	1.51	115.5
CNC(=O)Nc1ccc(Cl)cc1	0.3	100.0	-14.2	3.9	1.26	99.7
COc1ccc(-c2cn3c(C)c(C(=O)N4CCCc5ccccc54)sc3n2)cc1	1.1	84.7	3.2	23.5	.	99.0
OCCCC1CCCN(Cc2cn[nH]c2-c2ccc(F)cc2F)C1 (stereo not given)	4.6	107.3	6.2	-3.9	1.12	94.4
SMILES	STAT1 inh	STAT3 activator	APP 5'UTR act	STAT3 blocker	NF-kB neuron act	STAT1 activator
C/C(CC(=O)Nc1ccc2c(c1)OCCO2)=N\NC(=O)c1ccccn1	-29.5	97.3	136.1*	11.4	1.07	128.0
O=C(NC1CCCCCCC1)c1cc(F)c(F)cc1Cl	-32.0	114.9	32.2	-6.5	1.63	129.7*
C/C(=N\Nc1nc2c(s1)CCCC2)c1ccccc1	-53.0	184.4*	15.3	-101.1	2.12	149.0*
O=C(O)c1ccc(N/N=C/c2ccc3c(c2)OCO3)cc1	93.1*	33.5	-31.0	79.8*	0.66	13.2
Cc1ccc(Nc2c([N+](=O)[O-])c(=O)oc3ccccc23)cc1	9.9	97.5	8.1	5.1	1.4	89.4
Cc1cccc(/C=C(\C(=O)C(=O)O)c2ccc3ccccc3n2)c1	-53.4	123.6	25.1	-19.9	1.02	147.9*
CCN(CC)S(=O)(=O)c1ccc(NC(=O)c2ccccc2N(C)S(C)(=O)=O)cc1	1.0	101.0	-8.8	4.8	1.27	99.1
O=C(NCCO)C1COc2ccccc2O1 (stereo not given)	-2.9	93.9	7.7	12.0	.	100.9
O=C(CSc1nnc(-c2ccccc2Cl)o1)Nc1ccc2c(c1)OCCO2	1.1	99.1	140.9*	3.3	2.23	98.2
Cc1cccc(OCCN2C(=O)C(=O)c3cc(C)ccc32)c1	-14.9	91.6	-92.8	15.2	3.79*	113.8
O=C(Cn1cnc2c(oc3ccccc32)c1=O)c1ccccc1	-52.9	105.4	102.5	-0.6	2.7	148.4*
CNC(=O)c1sc(-c2ccccn2)nc1C	-0.3	91.1	-17.9	15.4	1.04	99.9
COc1ccc(NC(=O)c2cc(-c3ccco3)on2)cc1	-55.0	103.8	-4.9	7.8	1.27	149.3*
N#C/C(=N\Nc1ccccc1F)C(=N)N1CCCCC1	-57.1	112.1	87.9	-12.2	3.98*	148.1*
O=C(NNC(=S)NCc1ccc(Cl)cc1)c1ccc2c(c1)OCO2	-1.1	98.5	-18.0	12.8	0.94	100.2
CCSc1nc2ccccc2c(=O)n1Cc1ccc(F)cc1	5.9	100.2	-4.0	4.3	0.99	93.4
CCCOc1ccc(/C=N/Nc2ccccn2)cc1OC	-51.3	101.0	118.1	0.7	2.41	147.7*
Cc1cc(-c2ccc(Br)cc2)n[nH]1	-40.0	82.9	25.5	27.2	1.49	137.1*
CCC(=O)Nc1cccc(NC(=S)NC(=O)c2cccs2)c1	-36.5	109.1	32.2	-10.8	1.81	132.5*
CCOC(=O)C1(CCc2ccccc2)CCN(C(=O)Cc2nonc2C)CC1	-23.4	102.6	24.2	2.7	2.07	121.5
CCOc1ccc(S(=O)(=O)Oc2ccc3ccccc3c2)cc1	1.9	96.7	-1.2	7.3	1.19	98.3
CCOc1ccc(-c2ccc(SCc3ccccn3)nn2)cc1	-33.5	85.2	49.0	25.7	1.09	128.7*
CCN(CC)S(=O)(=O)c1ccc(NC(=O)C2c3ccccc3Oc3ccccc32)cc1	3.4	111.0	-0.7	-8.6	0.8	96.9
CCCNC(=S)Nc1ccc(Cl)cc1Cl	6.3	88.1	14.3	13.9	1.05	94.4
O=C(Nc1nc2ccccc2[nH]1)c1ccccc1[N+](=O)[O-]	-40.9	106.2	17.3	-6.1	2.16	136.3*
CCn1nccc1C(=O)Nc1ccc(Cl)cn1	-17.8	99.9	12.9	3.7	1.75	116.3
CCC(C(=O)Nc1ccc(C(=O)N2CCCC2)cc1)c1ccccc1 (stereo not given)	-1.3	94.8	4.8	9.7	1.07	100.1

Source: PubChem
